From ChEMBL document CHEMBL1128278, “Design, synthesis, and structure--activity relationship studies for a new imidazole series of J774 macrophage specific acyl-CoA:cholesterol acyltransferase (ACAT) inhibitors” (J Med Chem, 1995) come the findings set out here.

Each structure is given as a SMILES string.

The nature of assay [1]: Acyl coenzyme A:cholesterol acyltransferase inhibition in cell culture measured in murine J774 macrophages.
Assay [2] concerns the target T1, Sterol O-acyltransferase 1 (Rattus norvegicus, UniProt O70536).
T1 sequence (O70536 whole entry): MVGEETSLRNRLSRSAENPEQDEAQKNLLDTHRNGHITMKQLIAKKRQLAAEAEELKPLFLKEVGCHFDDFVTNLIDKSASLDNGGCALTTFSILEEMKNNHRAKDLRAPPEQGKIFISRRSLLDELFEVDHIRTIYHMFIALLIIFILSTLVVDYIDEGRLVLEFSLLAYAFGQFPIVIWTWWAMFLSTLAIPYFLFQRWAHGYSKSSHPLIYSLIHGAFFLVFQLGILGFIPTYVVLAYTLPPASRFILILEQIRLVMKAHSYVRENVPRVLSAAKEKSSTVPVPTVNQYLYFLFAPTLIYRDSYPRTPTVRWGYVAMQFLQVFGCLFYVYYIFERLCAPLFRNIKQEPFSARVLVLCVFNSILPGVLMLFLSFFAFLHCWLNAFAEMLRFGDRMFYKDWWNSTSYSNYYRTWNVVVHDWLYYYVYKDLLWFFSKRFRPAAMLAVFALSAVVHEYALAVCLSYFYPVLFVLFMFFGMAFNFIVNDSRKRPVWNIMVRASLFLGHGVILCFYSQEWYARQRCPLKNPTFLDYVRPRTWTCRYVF
In words: Concentration required to inhibit 50% activity of Acyl coenzyme A:cholesterol acyltransferase 1 in vitro using rat liver microsome. It counts as microsomes. The gist of the method:
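Rat liver microsomes; ACAT activity read as [14C]cholesteryl oleate formed from [14C]oleoyl-CoA (pmol/min/mg). Inhibitors added in 5 µL DMSO. Duplicate assays with at least four inhibitor concentrations bracketing the IC50; IC50 is the concentration giving 50% inhibition of ACAT activity. Average range of replicates ±17%.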

In the case of `CCCCCCCN(CCCCCSc1nc(CCC)c(CCC)[nH]1)C(=O)Nc1ccc(F)cc1F`, the results for the IC50 in assay [1] and in assay [2] (read-out: IC50) were 2700 nM and 60 nM, respectively.

For `CC(C)NC(=O)N(CCN(C)CCSc1nc(-c2ccccc2)c(-c2ccccc2)[nH]1)CCN1CCOCC1`, the half-maximal inhibitory concentration (IC50) amounted to 6280 nM in assay [1] and 350 nM in assay [2] (read-out: IC50).

Consider `CCCCCCCN(CCOCCSc1nc(-c2ccccc2)c(-c2ccccc2)[nH]1)C(=O)NC(C)C`, for which the results for the half-inhibitory concentration (IC50) in assay [1] and in assay [2] (read-out: IC50) were 990 nM and 190 nM, respectively.

For `CCCCCCCN(CCOCCSc1nc(-c2ccc(OC)cc2)c(-c2ccc(OC)cc2)[nH]1)C(=O)NC(C)C`, the IC50 in assay [1] came out at 340 nM; in assay [2] (read-out: IC50), 850 nM.

As to `CCCCCCCN(CCCCCSc1nc(-c2cccc(OC)c2)c(-c2cccc(OC)c2)[nH]1)C(=O)Nc1ccc(F)cc1F`, the values for the 50% inhibitory concentration (IC50) in assay [1] and in assay [2] (read-out: IC50) were 360 nM and 40 nM, respectively.

Take `CCCCCCCN(CCN(C)CCSc1nc(-c2ccccc2)c(-c2ccccc2)[nH]1)C(=O)NC(C)C`: the IC50 in assay [1] worked out at 2400 nM; in assay [2] (read-out: IC50), 260 nM.

Consider `CCCCCCCN(CCCCCSc1nc(-c2ccc(OC)cc2)c(-c2ccc(OC)cc2)[nH]1)C(=O)Nc1ccc(F)cc1F`, for which the values for the IC50 in assay [1] and in assay [2] (read-out: IC50) were 80 nM and 140 nM, respectively.

Regarding `CCOCCOCCN(CCCCCSc1nc(-c2ccccc2)c(-c2ccccc2)[nH]1)C(=O)Nc1ccc(F)cc1F`, the results for the half-maximal inhibitory concentration (IC50) in assay [1] and in assay [2] (read-out: IC50) were 4010 nM and 50 nM, respectively.

In the case of `COc1ccc(-c2nc(SCCCOCCN(CCOCCO)C(=O)NC(C)C)[nH]c2-c2ccc(OC)cc2)cc1`, the IC50 came out at 2420 nM in assay [1] and 480 nM in assay [2] (read-out: IC50).

On to `CCCCCCCN(CCCCCSc1nc2c([nH]1)-c1ccccc1Oc1ccccc1-2)C(=O)Nc1ccc(F)cc1F`, for which the figures for the half-inhibitory concentration (IC50) in assay [1] and in assay [2] (read-out: IC50) were 1720 nM and 60 nM, respectively.

For the molecule `CCCCCCCN(CCCCCSc1nc(-c2ccccn2)c(-c2ccccn2)[nH]1)C(=O)Nc1ccc(F)cc1F`, the IC50 in assay [1] was 2250 nM; in assay [2] (read-out: IC50) it was 1000 nM.

Take `CCOCCOCCN(CCCCCSc1nc(-c2ccccc2)c(-c2ccccc2)[nH]1)C(=O)NC(C)C`: the IC50 in assay [1] was 3020 nM; in assay [2] (read-out: IC50) it was 30 nM.

`CCCCCCCN(CCCCCSc1nc(-c2cccs2)c(-c2cccs2)[nH]1)C(=O)Nc1ccc(F)cc1F`: the IC50 in assay [1] is 940 nM; in assay [2] (read-out: IC50), 60 nM.

As for `COCCOCCN(CCCCCSc1nc(-c2ccc(OC)cc2)c(-c2ccc(OC)cc2)[nH]1)C(=O)Nc1ccc(F)cc1F`, the 50% inhibitory concentration (IC50) in assay [1] turned out to be 250 nM; in assay [2] (read-out: IC50) it was 340 nM.

For `COc1ccc(-c2nc(SCCCCCN(CCN3CCOCC3)C(=O)Nc3ccc(F)cc3F)[nH]c2-c2ccc(OC)cc2)cc1`, the concentration for half-maximal inhibition (IC50) in assay [1] was 1340 nM; in assay [2] (read-out: IC50) it was 270 nM.

`COc1ccc(-c2nc(SCCCCCN(CCCCCO)C(=O)NC(C)C)[nH]c2-c2ccc(OC)cc2)cc1` returned an IC50 in assay [1] of 1000 nM.

Turning to `CCCCCCCN(CCCCCSc1nc(-c2ccc(F)cc2)c(-c2ccc(F)cc2)[nH]1)C(=O)Nc1ccc(F)cc1F`, the results for the IC50 in assay [1] and in assay [2] (read-out: IC50) were 3500 nM and 40 nM, respectively.

As to `CCCCCCCN(CCCCCSc1nc(-c2ccco2)c(-c2ccco2)[nH]1)C(=O)Nc1ccc(F)cc1F`, the half-maximal inhibitory concentration (IC50) is 450 nM in assay [1] and 200 nM in assay [2] (read-out: IC50).

Take `CC(C)NC(=O)N(CCCCCSc1nc(-c2ccccc2)c(-c2ccccc2)[nH]1)CCOCCO`: the IC50 in assay [1] was 6840 nM; in assay [2] (read-out: IC50), 90 nM.

In the case of `O=C(Nc1ccc(F)cc1F)N(CCCCCSc1nc(-c2ccccc2)c(-c2ccccc2)[nH]1)CCOCCO`, the IC50 in assay [1] stood at 6740 nM; in assay [2] (read-out: IC50) it was 40 nM.

For `CCCCCCCN(CCN(C)CCSc1nc(-c2ccccc2)c(-c2ccccc2)[nH]1)C(=O)Nc1ccc(F)cc1F`, the values for the IC50 in assay [1] and in assay [2] (read-out: IC50) were 1470 nM and 170 nM, respectively.

Take `CCCCCCCN(CCCCCSc1nc(-c2ccc(OC)cc2)c(-c2ccc(OC)cc2)[nH]1)C(=O)CC1CCCCC1`: the results for the 50% inhibitory concentration (IC50) in assay [1] and in assay [2] (read-out: IC50) were 29 nM and 11 nM, respectively.

On to `CCCCCCCN(CCCCCSc1nc(-c2ccc(N(C)C)cc2)c(-c2ccc(N(C)C)cc2)[nH]1)C(=O)CC1CCCCC1`, for which the IC50 is 16 nM in assay [1] and 50 nM in assay [2] (read-out: IC50).

Turning to `COCCOCCN(CCCCCSc1nc(-c2ccc(OC)cc2)c(-c2ccc(OC)cc2)[nH]1)C(=O)NC(C)C`, the IC50 in assay [1] worked out at 360 nM; in assay [2] (read-out: IC50), 500 nM.

Regarding `CN(CCSc1nc(-c2ccccc2)c(-c2ccccc2)[nH]1)CCN(CCN1CCOCC1)C(=O)Nc1ccc(F)cc1F`, the IC50 is 2740 nM in assay [1] and 240 nM in assay [2] (read-out: IC50).

As to `CCCCCCCN(CCOCCSc1nc(-c2ccccc2)c(-c2ccccc2)[nH]1)C(=O)Nc1ccc(F)cc1F`, the IC50 in assay [1] was found to be 3980 nM; in assay [2] (read-out: IC50), 80 nM.

Take `CCCCCCCN(CCCCCSc1nc(C(C)C)c(C(C)C)[nH]1)C(=O)Nc1ccc(F)cc1F`: the IC50 in assay [1] came out at 640 nM; in assay [2] (read-out: IC50), 20 nM.

For `CCCCCCCN(CCOCCSc1nc(-c2ccc(OC)cc2)c(-c2ccc(OC)cc2)[nH]1)C(=O)Nc1ccc(F)cc1F`, the values for the 50% inhibitory concentration (IC50) in assay [1] and in assay [2] (read-out: IC50) were 500 nM and 2300 nM, respectively.

As to `CCCCCCCN(CCCCCSc1nc(-c2ccc(N(C)C)cc2)c(-c2ccc(N(C)C)cc2)[nH]1)C(=O)Oc1ccccc1`, the half-inhibitory concentration (IC50) came out at 60 nM in assay [1] and 120 nM in assay [2] (read-out: IC50).

For the molecule `CCCCCCCN(CCCCCSc1nc(-c2ccc(S(C)(=O)=O)cc2)c(-c2ccc(S(C)(=O)=O)cc2)[nH]1)C(=O)Nc1ccc(F)cc1F`, the IC50 in assay [1] was 2020 nM; in assay [2] (read-out: IC50), more than 50000 nM.

Turning to `CCOCCOCCN(CCCCCSc1nc(-c2ccc(SC)cc2)c(-c2ccc(SC)cc2)[nH]1)C(=O)NC(C)C`, the figures for the half-maximal inhibitory concentration (IC50) in assay [1] and in assay [2] (read-out: IC50) were 40 nM and 280 nM, respectively.

In the case of `CCCCCCCN(CCCCCSc1nc(-c2ccc(C)cc2)c(-c2ccc(C)cc2)[nH]1)C(=O)Nc1ccc(F)cc1F`, the figures for the IC50 in assay [1] and in assay [2] (read-out: IC50) were 290 nM and 80 nM, respectively.

Consider `O=C(Nc1ccc(F)cc1F)N(CCCCCSc1nc(-c2ccccc2)c(-c2ccccc2)[nH]1)CCN1CCOCC1`, for which the IC50 in assay [1] turned out to be 880 nM; in assay [2] (read-out: IC50) it was 70 nM.

On to `CCCCCCCN(CCCCCSc1nc(-c2ccc(SC)cc2)c(-c2ccc(SC)cc2)[nH]1)C(=O)Nc1ccc(F)cc1F`, for which the values for the half-maximal inhibitory concentration (IC50) in assay [1] and in assay [2] (read-out: IC50) were 50 nM and 70 nM, respectively.

On to `CCCCCCCN(CCCCCSc1nc(-c2ccc(OC)cc2)c(-c2ccc(OC)cc2)[nH]1)C(=O)NC(C)C`, for which the IC50 stood at 4 nM in assay [1] and 160 nM in assay [2] (read-out: IC50).

For the molecule `CCCCCCCN(CCCCCSc1nc(-c2ccc(N(C)C)cc2)c(-c2ccc(N(C)C)cc2)[nH]1)C(=O)Nc1ccc(F)cc1F`, the IC50 in assay [1] was 80 nM; in assay [2] (read-out: IC50), 50 nM.

On to `CCCCOCCN(CCCCCSc1nc(-c2ccccc2)c(-c2ccccc2)[nH]1)C(=O)Nc1ccc(F)cc1F`, for which the values for the concentration for half-maximal inhibition (IC50) in assay [1] and in assay [2] (read-out: IC50) were 1750 nM and 70 nM, respectively.

As for `COCCOCCN(CCCCCSc1nc(-c2ccc(N(C)C)cc2)c(-c2ccc(N(C)C)cc2)[nH]1)C(=O)NC(C)C`, the IC50 in assay [1] was 7510 nM; in assay [2], “Not Active”.

Turning to `CCCCCCCN(CCCCCSc1nc2c([nH]1)-c1ccccc1OCOc1ccccc1-2)C(=O)Nc1ccc(F)cc1F`, the IC50 amounted to 840 nM in assay [1] and 30 nM in assay [2] (read-out: IC50).

For `CCCCCCCN(CCCCCSc1nc(-c2ccc(C(F)(F)F)cc2)c(-c2ccc(C(F)(F)F)cc2)[nH]1)C(=O)Nc1ccc(F)cc1F`, the figures for the half-inhibitory concentration (IC50) in assay [1] and in assay [2] (read-out: IC50) were 25000 nM and 39900 nM, respectively.

For the molecule `CCCCCCCN(CCCCCSc1nc(-c2ccc(O)cc2)c(-c2ccc(O)cc2)[nH]1)C(=O)Nc1ccc(F)cc1F`, the IC50 was 4750 nM in assay [1] and 2400 nM in assay [2] (read-out: IC50).

Take `CCCCOCCN(CCCCCSc1nc(-c2ccccc2)c(-c2ccccc2)[nH]1)C(=O)NC(C)C`: the IC50 in assay [1] worked out at 840 nM; in assay [2] (read-out: IC50) it was 190 nM.

Consider `COc1ccc(-c2nc(SCCCCCN(CCOCCO)C(=O)Nc3ccc(F)cc3F)[nH]c2-c2ccc(OC)cc2)cc1`, for which the half-maximal inhibitory concentration (IC50) in assay [1] came out at 840 nM; in assay [2] (read-out: IC50), 230 nM.

For `CCN(CC)CCN(CCCCCSc1nc(-c2ccccc2)c(-c2ccccc2)[nH]1)C(=O)Nc1ccc(F)cc1F`, the results for the IC50 in assay [1] and in assay [2] (read-out: IC50) were 2180 nM and 80 nM, respectively.

As for `CCCCCCCN(CCCCCSc1nc(C2CCCCC2)c(C2CCCCC2)[nH]1)C(=O)Nc1ccc(F)cc1F`, the IC50 worked out at 640 nM in assay [1] and 20 nM in assay [2] (read-out: IC50).

Turning to `CCCCCCCN(CCCCCSc1nc(-c2ccc(OC)cc2)c(-c2ccc(OC)cc2)[nH]1)C(=O)Oc1ccccc1`, the half-inhibitory concentration (IC50) in assay [1] turned out to be 32 nM; in assay [2] (read-out: IC50) it was 640 nM.

As for `CCCCCCCN(CCCCCSc1nc(-c2ccccc2OC)c(-c2ccccc2OC)[nH]1)C(=O)Nc1ccc(F)cc1F`, the IC50 in assay [1] amounted to 2070 nM; in assay [2] (read-out: IC50), 350 nM.

In the case of `CCN(CC)CCN(CCCCCSc1nc(-c2ccccc2)c(-c2ccccc2)[nH]1)C(=O)NC(C)C`, the values for the half-inhibitory concentration (IC50) in assay [1] and in assay [2] (read-out: IC50) were 580 nM and 660 nM, respectively.
